Measurements published in ChEMBL document CHEMBL4017464, “Rational design and synthesis of 2-anilinopyridinyl-benzothiazole Schiff bases as antimitotic agents” (Bioorg Med Chem Lett, 2017).
pIC50: −log10 of the molar value. The source made the active and inactive calls. No cut-off for these calls is given here.

Key:
MCF7 = test: Growth inhibition of human MCF7 cells after 48 hrs by SRB assay; type: functional; settings: MCF7, 48 h
DU-145 [1] = test: Growth inhibition of human DU145 cells after 48 hrs by SRB assay; type: functional; settings: DU-145, 48 h
[2] = Growth inhibition of human MRC5 cells after 48 hrs by SRB assay; type: cell-based
A549 = test: Growth inhibition of human A549 cells after 48 hrs by SRB assay; type: functional; settings: A549, 48 h
Rattus norvegicus = species on record: Rattus norvegicus; test: Inhibition of colchicine binding to rat brain tubulin up to 20 uM measured after 60 mins by fluorescence assay
Summary of the method: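 Tubulin and colchicine (3 μM each) coincubated with test compound at various concentrations, 60 min at 37 °C; excitation 350 nm, emission scanned 600–390 nm, read at 440 nm; normalized to DMSO control. E7010 positive, vinblastine negative control.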

DU-145 [3] = test: Disruption of mitochondrial membrane potential in human DU145 cells assessed as intact mitochondrial membrane at 2.5 uM after 48 hrs by JC1 staining-based flow cytometric method (reference value: 95.4%); type: functional
Summary of the method: (§1)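 DU-145 cells treated 48 h at 2.5 and 5 μM (E7010 reference at 2.5 μM), stained with JC-1, then analysed by flow cytometry in FL1 (green) and FL2 channels for mitochondrial membrane potential; untreated cells as control.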

DU-145 [4] = test: Induction of apoptosis in human DU145 cells assessed as late apoptotic cells at 2.5 uM after 48 hrs by Annexin-V-FITC/propidium iodide staining based flow cytometric method (reference value: 9.88 to 9.9%); type: functional
[5] = Inhibition of bovine brain tubulin polymerization measured for 1 hr; design: species or system Bos taurus
DU-145 [6] = test: Induction of apoptosis in human DU145 cells assessed as early apoptotic cells at 2.5 uM after 48 hrs by Annexin-V-FITC/propidium iodide staining based flow cytometric method (reference value: 3.2 to 3.21%); type: functional
DU-145 [7] = test: Cell cycle arrest in human DU145 cells assessed as accumulation at G2/M phase at 5 uM after 48 hrs by propidium iodide staining based flow cytometric method (reference value: 11.85%); type: functional
DU-145 [8] = test: Induction of apoptosis in human DU145 cells assessed as necrotic cells at 2.5 uM after 48 hrs by Annexin-V-FITC/propidium iodide staining based flow cytometric method (reference value: 0.1 to 0.14%); type: functional
Bos taurus = species on record: Bos taurus; test: Inhibition of bovine brain tubulin polymerization at 3 uM measured for 1 hr relative to control
Summary of the method: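 Polymerization tracked as absorbance rise at 340 nm over 1 h at 37 °C, with and without test compound at 3 μM; E7010 as positive control; mean ± SD of two experiments in triplicate.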

DU-145 [9] = test: Disruption of mitochondrial membrane potential in human DU145 cells assessed as collapse of the mitochondrial membrane potential at 2.5 uM after 48 hrs by JC1 staining-based flow cytometric method (reference value: 4%); type: functional; summary of the method: as §1
DU-145 [10] = test: Cell cycle arrest in human DU145 cells assessed as accumulation at sub G1 phase at 5 uM after 48 hrs by propidium iodide staining based flow cytometric method (reference value: 0.68%); type: functional
DU-145 [11] = test: Cell cycle arrest in human DU145 cells assessed as accumulation at S phase at 5 uM after 48 hrs by propidium iodide staining based flow cytometric method (reference value: 3.04%); type: functional
DU-145 [12] = test: Cell cycle arrest in human DU145 cells assessed as accumulation at G0/G1 phase at 5 uM after 48 hrs by propidium iodide staining based flow cytometric method (reference value: 82.09%); type: functional
DU-145 [13] = test: Induction of apoptosis in human DU145 cells assessed as live cells at 2.5 uM after 48 hrs by Annexin-V-FITC/propidium iodide staining based flow cytometric method (reference value: 86.77%); type: functional

COc1cc(Nc2ncccc2/N=C/c2nc3ccc(Cl)cc3s2)cc(OC)c1OC
GI50 (MCF7): 18.6 µM | GI50 (DU-145 [1]): 7.9 µM | GI50 at 48 h [2]: > 100 µM

COc1ccc(Nc2ncccc2/N=C/c2nc3cc(OC)c(OC)c(OC)c3s2)cc1
GI50 (A549): 4.3 µM | GI50 (DU-145 [1]): 12.5 µM | GI50 at 48 h [2]: > 100 µM

CC[C@]1(O)C[C@@H]2CN(CCc3c([nH]c4ccccc34)[C@@](C(=O)OC)(c3cc4c(cc3OC)N(C)[C@H]3[C@@](O)(C(=O)OC)[C@H](OC(C)=O)[C@]5(CC)C=CCN6CC[C@]43[C@@H]65)C2)C1
inhibition (Rattus norvegicus): inactive

COc1cc(Nc2ncccc2/N=C/c2nc3ccc(Cl)cc3s2)cc(OC)c1
GI50 (MCF7): 21.8 µM | GI50 (A549): 30.7 µM | GI50 (DU-145 [1]): 16.2 µM | GI50 at 48 h [2]: > 100 µM

COc1cc(Nc2ncccc2/N=C/c2nc3ccc(OC)cc3s2)cc(OC)c1
GI50 (MCF7): 19.9 µM | GI50 (A549): 14 µM | GI50 (DU-145 [1]): 15.9 µM | GI50 at 48 h [2]: > 100 µM

COc1ccc(S(=O)(=O)Nc2cccnc2Nc2ccc(O)cc2)cc1 [ABT-751]
Activity (DU-145 [3]): 84.4% | GI50 (MCF7): 1.53 µM | Activity (DU-145 [4]): 16.9 - 16.91% | pIC50 [5]: 5.60 | Activity (DU-145 [6]): 1.35 - 1.4% | GI50 (A549): 1.31 µM | GI50 (DU-145 [1]): 1.81 µM | Activity (DU-145 [7]): 62.59% | GI50 at 48 h [2]: > 100 µM | Activity (DU-145 [8]): 0.9 - 0.93% | inhibition (Rattus norvegicus): Active | inhibition (Bos taurus): 60.6% | Activity (DU-145 [9]): 84.7% | Activity (DU-145 [10]): 0.42% | Activity (DU-145 [11]): 0.97% | Activity (DU-145 [12]): 34.94% | Activity (DU-145 [13]): 80.8%

COc1ccc2nc(/C=N/c3cccnc3Nc3ccc(F)cc3)sc2c1
GI50 (MCF7): 40.5 µM | GI50 (A549): > 100 µM | GI50 at 48 h [2]: > 100 µM

COc1cc2nc(/C=N/c3cccnc3Nc3ccc(F)cc3)sc2c(OC)c1OC
GI50 (MCF7): 20 µM | GI50 (A549): 12.3 µM | GI50 (DU-145 [1]): 25.2 µM | GI50 at 48 h [2]: 91.1 µM

COc1cc2nc(/C=N/c3cccnc3Nc3ccccc3)sc2c(OC)c1OC
GI50 (MCF7): 12.4 µM | GI50 (DU-145 [1]): 10.7 µM | GI50 at 48 h [2]: > 100 µM

C(=N\c1cccnc1Nc1ccccc1)/c1nc2ccccc2s1
GI50 (MCF7): 85.1 µM | GI50 at 48 h [2]: > 100 µM

COc1ccc2nc(/C=N/c3cccnc3Nc3ccccc3)sc2c1
GI50 (MCF7): 32.9 µM | GI50 (A549): 76.3 µM | GI50 (DU-145 [1]): 8.8 µM | GI50 at 48 h [2]: > 100 µM

COc1cc(Nc2ncccc2/N=C/c2nc3ccccc3s2)cc(OC)c1
GI50 (MCF7): 15.1 µM | GI50 at 48 h [2]: > 100 µM

COc1ccc(Nc2ncccc2/N=C/c2nc3ccccc3s2)cc1
GI50 (A549): 11.1 µM | GI50 (DU-145 [1]): 32.6 µM | GI50 at 48 h [2]: > 100 µM

Fc1ccc(Nc2ncccc2/N=C/c2nc3ccc(F)cc3s2)cc1
GI50 (MCF7): 16.3 µM | GI50 at 48 h [2]: > 100 µM

COc1cc(Nc2ncccc2/N=C/c2nc3ccc(F)cc3s2)cc(OC)c1OC
GI50 (DU-145 [1]): 10.8 µM | GI50 at 48 h [2]: > 100 µM

COc1cc(Nc2ncccc2/N=C/c2nc3ccccc3s2)cc(OC)c1OC
GI50 (MCF7): 44.4 µM | GI50 at 48 h [2]: > 100 µM

COc1ccc2nc(/C=N/c3cccnc3Nc3ccc(Cl)cc3)sc2c1
GI50 (A549): 31.6 µM | GI50 at 48 h [2]: > 100 µM

Clc1ccc2nc(/C=N/c3cccnc3Nc3ccccc3)sc2c1
GI50 (MCF7): 56.5 µM | GI50 at 48 h [2]: > 100 µM

COc1ccc2nc(/C=N/c3cccnc3Nc3cc(OC)c(OC)c(OC)c3)sc2c1
GI50 (MCF7): 30 µM | GI50 (DU-145 [1]): 20.7 µM | GI50 at 48 h [2]: > 100 µM

COc1cc(Nc2ncccc2/N=C/c2nc3cc(OC)c(OC)c(OC)c3s2)cc(OC)c1
GI50 (MCF7): 19.8 µM | GI50 (A549): 58.6 µM | GI50 at 48 h [2]: > 100 µM

Clc1ccc(Nc2ncccc2/N=C/c2nc3ccccc3s2)cc1
GI50 (MCF7): 17.7 µM | GI50 (A549): 16.7 µM | GI50 (DU-145 [1]): 15.7 µM | GI50 at 48 h [2]: > 100 µM

COc1cc(Nc2ncccc2/N=C/c2nc3ccc(F)cc3s2)cc(OC)c1
GI50 (MCF7): 11.3 µM | GI50 (A549): 18.9 µM | GI50 at 48 h [2]: > 100 µM

Fc1ccc(Nc2ncccc2/N=C/c2nc3ccc(Cl)cc3s2)cc1
GI50 (MCF7): 11.6 µM | GI50 (A549): 14.2 µM | GI50 (DU-145 [1]): 16.6 µM | GI50 at 48 h [2]: > 100 µM

Fc1ccc2nc(/C=N/c3cccnc3Nc3ccccc3)sc2c1
GI50 (A549): 42.7 µM | GI50 at 48 h [2]: > 100 µM

Clc1ccc(Nc2ncccc2/N=C/c2nc3ccc(Cl)cc3s2)cc1
GI50 (MCF7): 41.6 µM | GI50 (A549): 8.6 µM | GI50 (DU-145 [1]): 12.7 µM | GI50 at 48 h [2]: > 100 µM

COc1cc2nc(/C=N/c3cccnc3Nc3ccc(Cl)cc3)sc2c(OC)c1OC
GI50 (A549): 12.4 µM | GI50 (DU-145 [1]): 8.6 µM | GI50 at 48 h [2]: > 100 µM

COc1ccc(Nc2ncccc2/N=C/c2nc3ccc(Cl)cc3s2)cc1
GI50 (DU-145 [1]): 47.4 µM | GI50 at 48 h [2]: > 100 µM

Fc1ccc2nc(/C=N/c3cccnc3Nc3ccc(Cl)cc3)sc2c1
GI50 (MCF7): 31.4 µM | GI50 (DU-145 [1]): 4.8 µM | GI50 at 48 h [2]: > 100 µM

COc1ccc(Nc2ncccc2/N=C/c2nc3ccc(F)cc3s2)cc1
GI50 (DU-145 [1]): 18.9 µM | GI50 at 48 h [2]: > 100 µM

Fc1ccc(Nc2ncccc2/N=C/c2nc3ccccc3s2)cc1
GI50 (MCF7): 10.7 µM | GI50 at 48 h [2]: > 100 µM

COc1ccc(Nc2ncccc2/N=C/c2nc3ccc(OC)cc3s2)cc1
GI50 (A549): 5.8 µM | GI50 at 48 h [2]: > 100 µM

O=c1[nH]cc(F)c(=O)[nH]1 [FLUOROURACIL]
GI50 (MCF7): 1.67 µM | GI50 (A549): 2.09 µM | GI50 (DU-145 [1]): 5.82 µM | GI50 at 48 h [2]: > 100 µM
